The source of these data is ChEMBL document CHEMBL3813677, “Structure-Activity Relationship Studies and Molecular Modeling of Naphthalene-Based Sphingosine Kinase 2 Inhibitors” (ACS Med Chem Lett, 2016).

The structures appear in SMILES notation.

Experiment [1] deals with T1, Sphingosine kinase 2 (Homo sapiens) (UniProt Q9NRA0).
T1 sequence (whole entry): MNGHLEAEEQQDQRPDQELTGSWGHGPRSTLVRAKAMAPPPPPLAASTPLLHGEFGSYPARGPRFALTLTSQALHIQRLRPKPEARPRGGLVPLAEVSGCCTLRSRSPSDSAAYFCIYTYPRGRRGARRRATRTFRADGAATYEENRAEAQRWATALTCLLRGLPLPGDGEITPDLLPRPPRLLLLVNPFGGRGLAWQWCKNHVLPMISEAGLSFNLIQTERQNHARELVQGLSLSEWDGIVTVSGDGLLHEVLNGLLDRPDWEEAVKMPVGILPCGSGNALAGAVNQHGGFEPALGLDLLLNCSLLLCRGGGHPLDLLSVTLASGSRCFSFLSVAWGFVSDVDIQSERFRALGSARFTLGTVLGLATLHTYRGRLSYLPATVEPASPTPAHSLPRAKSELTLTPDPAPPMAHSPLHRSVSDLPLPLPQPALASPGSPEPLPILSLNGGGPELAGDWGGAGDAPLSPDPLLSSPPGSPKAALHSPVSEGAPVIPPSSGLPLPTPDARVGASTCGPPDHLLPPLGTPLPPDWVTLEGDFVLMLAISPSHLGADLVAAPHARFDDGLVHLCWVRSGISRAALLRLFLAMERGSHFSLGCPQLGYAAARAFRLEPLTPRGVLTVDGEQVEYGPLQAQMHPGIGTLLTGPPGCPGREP
The experiment in a line: Inhibition of human recombinant SphK2 remaining enzyme activity at 1 uM using sphingosine as substrate incubated for 20 mins by scintillation counting analysis in presence of [gamma-32P]ATP.

A further experiment is filed under the species Homo sapiens. The experiment in a line: Selectivity ratio of Ki for human recombinant SphK1 to Ki for human recombinant SphK2. Put shortly: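 Recombinant human SphK1 and SphK2. Inhibitory constants came from kinetic analysis of S1P production, with sphingosine concentration varied and ATP held at a fixed concentration, run with and without inhibitor. Selectivity was taken as the ratio of the two enzymes' constants.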

The next experiment deals with T2, Sphingosine kinase 2 (Homo sapiens, UniProt Q9NRA0).
T2 sequence (Q9NRA0 whole entry): T1 sequence (whole entry)
The experiment can be described thus: Inhibition of human recombinant SphK2 using sphingosine as substrate incubated for 20 mins by scintillation counting analysis in presence of [gamma-32P]ATP.

For another experiment, the target named is Sphingosine kinase 1 (Homo sapiens, UniProt Q9NYA1). The experiment can be described thus: Inhibition of human recombinant SphK1 using sphingosine as substrate incubated for 20 mins by scintillation counting analysis in presence of [gamma-32P]ATP.
Sphingosine kinase 1, sequence (Q9NYA1 whole entry): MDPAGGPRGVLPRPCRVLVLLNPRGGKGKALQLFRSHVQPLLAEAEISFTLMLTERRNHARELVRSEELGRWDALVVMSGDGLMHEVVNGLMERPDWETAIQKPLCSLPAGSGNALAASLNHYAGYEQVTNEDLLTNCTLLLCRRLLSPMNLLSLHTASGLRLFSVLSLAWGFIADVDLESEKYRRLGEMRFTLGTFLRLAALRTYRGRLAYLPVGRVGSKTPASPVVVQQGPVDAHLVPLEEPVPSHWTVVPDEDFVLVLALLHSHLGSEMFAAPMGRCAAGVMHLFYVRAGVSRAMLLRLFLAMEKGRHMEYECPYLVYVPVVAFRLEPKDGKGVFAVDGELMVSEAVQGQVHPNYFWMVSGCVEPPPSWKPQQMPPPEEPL

Consider `CCCCCCCOc1ccc2cc(-c3noc([C@@H]4CCCN4C(=N)N)n3)ccc2c1`, for which the Activity in experiment [1] was found to be 83%.
The term Ki denotes a measure of affinity in units of concentration, obtained from inhibition or displacement. As to `CCCCCOc1ccc2cc(-c3noc([C@@H]4CCCN4C(=N)N)n3)ccc2c1`, the Ratio Ki in the experiment filed under Homo sapiens was 7.3. The Ki at Sphingosine kinase 2 came out at 0.98 µM; on Sphingosine kinase 1, 7.2 µM. In experiment [1], the Activity is 51%.
With `CCCCOc1ccc2cc(-c3noc([C@@H]4CCCN4C(=N)N)n3)ccc2c1`, the Activity in experiment [1] amounted to 69%.
Same read-out and setting: next, `CC1(C)CCC(C)(C)c2cc(COc3ccc4cc(-c5noc([C@@H]6CCCN6C(=N)N)n5)ccc4c3)ccc21`: 104%; `COCCCOc1ccc2cc(-c3noc([C@@H]4CCCN4C(=N)N)n3)ccc2c1`: 109%; `N#Cc1ccc(COc2ccc3cc(-c4noc([C@@H]5CCCN5C(=N)N)n4)ccc3c2)cc1`: 43%.
In the case of `CCCCCCCCc1ccc(-c2noc([C@@H]3CCCN3C(=N)N)n2)cc1`, the Ki on Sphingosine kinase 2 came to 1.4 µM. Further, the Activity in experiment [1] worked out at 61%.
Turning to `N=C(N)N1CCC[C@H]1c1nc(-c2ccc3cc(OCCc4ccc(C(F)(F)F)cc4)ccc3c2)no1`, the Activity in experiment [1] was determined as 30%.
Turning to `CCCCCCOc1ccc2cc(-c3noc([C@@H]4CCCN4C(=N)N)n3)ccc2c1`, in the experiment listed under Homo sapiens, the Ratio Ki was > 2.6. For the same compound, the inhibition constant (Ki) is 3.8 µM at Sphingosine kinase 2 and > 10 µM on Sphingosine kinase 1. For the same compound, in experiment [1], the Activity turned out to be 64%.
As for `N=C(N)N1CCC[C@H]1c1nc(-c2ccc3cc(OCCc4cccc(C(F)(F)F)c4)ccc3c2)no1`, the Activity in experiment [1] stood at 34%.
On the same count and under the same terms, for `N=C(N)N1CCC[C@H]1c1nc(-c2ccc3cc(OCCc4ccccc4C(F)(F)F)ccc3c2)no1` the value was 47%; for `N=C(N)N1CCC[C@H]1c1nc(-c2ccc3cc(OCc4ccc(Cl)cc4)ccc3c2)no1`, 56%; for `N=C(N)N1CCC[C@H]1c1nc(-c2ccc3cc(O)ccc3c2)no1`, 106%.
Same read-out and setting: next, `Cc1ccc(COc2ccc3cc(-c4noc([C@@H]5CCCN5C(=N)N)n4)ccc3c2)cc1`: 94%.
Consider `N=C(N)N1CCC[C@H]1c1nc(-c2ccc3cc(OCc4ccc(C(F)(F)F)cc4)ccc3c2)no1`, for which the Ki on Sphingosine kinase 2 is 1.02 µM. Also, the Activity in experiment [1] worked out at 42%.
Regarding `N=C(N)N1CCC[C@H]1c1nc(-c2ccc3cc(OCc4cccc(Cl)c4)ccc3c2)no1`, in experiment [1], the Activity was found to be 46%.
As to `CCCCCOc1ccc2cc(-c3noc([C@@H]4[C@@H](O)CCN4C(=N)N)n3)ccc2c1`, the Ratio Ki in the experiment listed under Homo sapiens turned out to be 0.8. Also, the values for the Ki at Sphingosine kinase 2 and on Sphingosine kinase 1 were 0.9 µM and 0.73 µM, respectively. For the same compound, in experiment [1], the Activity was found to be 46%.
Take `Cc1ccc(S(=O)(=O)Oc2ccc3cc(-c4noc([C@@H]5CCCN5C(=N)N)n4)ccc3c2)cc1`: the Activity in experiment [1] stood at 89%.
With `N=C(N)N1CCC[C@H]1c1nc(-c2ccc3cc(OCc4ccccc4)ccc3c2)no1`, the Activity in experiment [1] is 97%.
Turning to `N=C(N)N1CCC[C@H]1c1nc(-c2ccc3cc(OCc4cccc(Br)c4)ccc3c2)no1`, the Activity in experiment [1] turned out to be 49%.
Still for that read-out and setting: for `N=C(N)N1CCC[C@H]1c1nc(-c2ccc3cc(OCC(=O)c4ccccc4)ccc3c2)no1` the value was 103%.
Regarding `CC(C)COc1ccc2cc(-c3noc([C@@H]4[C@@H](O)CCN4C(=N)N)n3)ccc2c1`, the Ratio Ki in the experiment listed under Homo sapiens stood at 0.9. The Ki came to 0.98 µM on Sphingosine kinase 2 and 0.93 µM at Sphingosine kinase 1. In experiment [1], the Activity is 53%.
Consider `N=C(N)N1CCC[C@H]1c1nc(-c2ccc3cc(OCc4ccc(Br)cc4)ccc3c2)no1`, for which the Activity in experiment [1] is 35%.
Still for that read-out and setting: next, `CC(C)COc1ccc2cc(-c3noc([C@@H]4CCCN4C(=N)N)n3)ccc2c1`: 74%; `N=C(N)N1CCC[C@H]1c1nc(-c2ccc3cc(OCc4ccc(-c5ccccc5)cc4)ccc3c2)no1`: 51%; `N=C(N)N1CCC[C@H]1c1nc(-c2ccc3cc(OCc4cccc(C(F)(F)F)c4)ccc3c2)no1`: 81%.
Still for that read-out and setting: next, `COCCOc1ccc2cc(-c3noc([C@@H]4CCCN4C(=N)N)n3)ccc2c1`: 118%; `N=C(N)N1CCC[C@H]1c1nc(-c2ccc3cc(OCC(=O)c4ccc(C(F)(F)F)cc4)ccc3c2)no1`: 65%.
Same read-out and setting: next, `N=C(N)N1CCC[C@H]1c1nc(-c2ccc3cc(OCC4CCCC4)ccc3c2)no1`: 57%; `N=C(N)N1CCC[C@H]1c1nc(-c2ccc3cc(OCC(=O)c4ccc(-c5ccccc5)cc4)ccc3c2)no1`: 77%.
